# Only some compounds are listed: those with a hit (about 0.85% of all), similar ones and a draw of the others.
# TRPN1 ag: zebrafish TRPN1 (NompC) channel agonism; HEK293 zebrafish TRPN1-YFP, Fluo-8 calcium fluorescence; 100% = response to 87 µM carbachol; activation, % at 3 µM; actives 0.18% (n = 220,000); AID 1424;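 active = activation above its plate's cutoff, the mean activation of test wells on that plate plus 3 SD, cut at about 19% in these data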;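 also: 0% = DMSO alone and 100% = 87 µM carbachol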
#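 Control set: carbachol 87 µM as high control, DMSO as low control; system: HEK293 stable line with zebrafish TRPN1-YFP; read-out: % activation versus carbachol response; detection: intracellular calcium fluorescence with Fluo-8; doses: single test compound dose, 3 µM nominal, 0.3% DMSO; schedule: dye 1 h 37 °C plus 30 min RT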
# OXTR agonist: activates the human oxytocin receptor; CHO-OTR cells, Fluo-8 calcium fluorescence; normalized: DMSO 0%, oxytocin 100%; P30559; activation, % at 3 µM; AID 2435; actives 0.32% (n = 320,000);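 active = activation above the mean of all tested compounds plus 3 SD, cutoff set per screening run, cut at about 20% in these data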;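 also: peak over basal fluorescence ratio from a 100 s FLIPR kinetic read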
# OXTR potentiate: human OXTR potentiation; activation, % at 3 µM; actives 0.061% (n = 320,000); CHO-OTR cells, Fluo-8 calcium fluorescence, potentiator mode; 0% = oxytocin EC15, 100% = EC100; P30559; AID 2445;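 active = activation above that plate's cutoff, the mean activation of tested compounds plus 3 SD, cut at about 6.6% in these data, passing the limit was not always enough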;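 also: 100% uses oxytocin at 75 nM as the full agonist control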
#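 Measured by – Fluo-8 calcium dye fluorescence · Test system – human OTR in CHO cells · Dosing – one concentration, 3.0 µM compound · Controls – EC15 oxytocin alone as 0%, 75 nM oxytocin as 100% · Evaluation – normalized max/min fluorescence ratio, % activation · Timing – 6 min pre-incubation, 100 s read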
# V1R ag counter: activates human V1a receptor in oxytocin agonist counter-screen; P37288; CHO-V1R cells, Fluo-8 calcium fluorescence, agonist mode; 0% DMSO, 100% 3 nM vasopressin; activation, % at 3 µM; actives 0.25% (n = 320,000);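 active = activation above the mean activation of all tested compounds plus 3 SD, per screening run, cut at about 20% in these data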;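 also: signal is peak over basal fluorescence ratio across a 100 second FLIPR read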
# CRFBP-R2 agonist: CRF-BP/CRF-R2 complex agonism. HEK293 CRF-R2/CRF-BP, calcium dye fluorescence (FLIPR); percent of saturating CRF peptide response. activation, % at 13.2 µM. actives 0.46% (n = 350,000);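 active = activation of at least 50%, plus an integration ratio under a set limit after plate pattern correction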;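 also: plate controls were neutral control wells without compound for no effect and CRF at EC100 for full effect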
# TRPML3 ag: agonists of human TRPML3 channel. activation, % at 3 µM. HEK293 TRPML3-YFP, Fluo-8 calcium fluorescence; 100% = the carbachol control signal. actives 0.29% (n = 220,000);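 active = activation above its plate's cutoff, the mean activation of the plate's test wells plus 3 SD, cut at about 12% in these data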;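 also: 0% = DMSO only wells and 100% = carbachol wells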
# Target sequence (Q8TDD5 whole entry, looked up): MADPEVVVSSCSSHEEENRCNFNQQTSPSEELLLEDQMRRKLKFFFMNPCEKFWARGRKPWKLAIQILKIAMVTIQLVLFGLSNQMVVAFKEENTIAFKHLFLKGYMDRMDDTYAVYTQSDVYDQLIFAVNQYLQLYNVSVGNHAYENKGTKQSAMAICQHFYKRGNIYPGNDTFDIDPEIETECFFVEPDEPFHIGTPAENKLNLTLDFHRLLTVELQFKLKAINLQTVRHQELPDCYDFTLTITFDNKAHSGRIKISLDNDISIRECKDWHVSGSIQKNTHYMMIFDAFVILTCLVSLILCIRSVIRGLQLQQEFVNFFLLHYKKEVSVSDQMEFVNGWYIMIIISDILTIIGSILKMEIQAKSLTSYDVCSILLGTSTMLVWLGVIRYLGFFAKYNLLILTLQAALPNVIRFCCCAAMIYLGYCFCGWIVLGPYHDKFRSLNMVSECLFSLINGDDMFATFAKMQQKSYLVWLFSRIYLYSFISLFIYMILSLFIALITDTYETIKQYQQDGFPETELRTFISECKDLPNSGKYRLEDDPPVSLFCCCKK
#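 Test system – HEK293 line with stable expression of human TRPML3-YFP channel · Control set – carbachol 87 µM final as high control (100%), DMSO as low control (0%) · Signal – Fluo-8 calcium dye fluorescence, ex 470-495, em 515-575 nm · Incubation – 1-h 37 °C dye load, 5-s basal, 120-s post-compound reads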
# Starred values were filed as active, the others as inactive; · = no result given.
SMILES,TRPN1 ag,OXTR agonist,OXTR potentiate,V1R ag counter,CRFBP-R2 agonist,TRPML3 ag
O=C(Nc1cc(S(=O)(=O)N2CCCCC2)ccc1Cl)c1ccccc1NS(=O)(=O)c1ccc(F)cc1,19.4*,10.4,-10.4,6.6,47.2,13.4*
O=C(NCCO)C1CCN(C(=O)c2ccc(-c3ccccc3)cc2)CC1,0.5,0.7,-3.6,-0.9,1.2,-0.7
CNC(=O)c1sc(N2N=C3/C(=C/c4ccccc4)CCCC3C2c2ccccc2)nc1C (configuration not stated),1.8,0.0,-11.4,1.3,64.4*,0.2
COc1cccc(N2C(=O)C3NN=C(C(=O)CN4C(=O)c5ccccc5C4=O)C3C2=O)c1 (configuration not stated),0.2,-0.7,-5.3,-1.1,0.1,0.8
CC1(C)COCN1S(=O)(=O)c1ccc(C(=O)Nc2nnc(-c3ccc(Cl)s3)o2)cc1,-1.4,-1.3,-7.7,-1.0,89.8*,0.0
Cc1ccc2[nH]cc(/C=C/c3cc[n+](C)cc3)c2c1,·,·,·,·,44.8,·
N#C/C(=C/c1ccc(N2CCOCC2)o1)C(=O)Nc1ccccc1,71.6*,·,·,·,149.2*,36.2*
Cc1c(C(=O)O)sc2nc(-c3cccs3)cc(C(F)(F)F)c12,·,-0.2,-9.7,0.2,-1.6,·
COC(=O)C1=C(C)N(Cc2ccccc2)C(=NCC(C)C)N[C@H]1c1cccc(F)c1,·,30.7*,-11.4,22.9*,5.0,·
O=C(CCC(=O)N1CCOc2ccc(Cl)cc21)NCc1ccccc1,·,-0.8,-0.3,0.3,243.4*,·
Nc1cnc(Nc2ccc(Br)cc2)nc1N,1.6,0.1,-15.0,-0.1,2.6,5.4
O=C(C[C@H]1C/C=C\C[C@H](Cc2ccc(F)cc2)C(=O)O[C@@H](c2ccccc2)CNC1=O)N[C@H](CO)Cc1ccccc1,·,44.6*,-8.0,59.8*,-1.8,·
CCOC(=O)C(=O)Nc1ccc(OCc2ccccc2)cc1,5.8,6.8,-19.5,5.1,-1.6,3.2
O=C(COC(=O)/C=C/c1ccccc1)NC1CCCCCC1,·,·,·,·,0.8,·
CC(C)N(CCn1c(=S)[nH]c2ccccc2c1=O)C(C)C,0.2,-0.3,-4.1,-0.7,50.3*,1.1
CNc1nc(N(C)C)nc(N(C)C)n1,0.5,-0.9,0.2,-0.3,71.7*,0.2
C=CCn1c(SCC(=O)N2CCCC2=O)nc2sc(CC)cc2c1=O,·,38.2*,-11.7,40.0*,-1.9,·
Cc1ccc(N2C(=O)c3ccccc3C2C(=O)c2ccc(C)c(C)c2O)cc1 (configuration not stated),-2.6,-3.7,3.0,-0.7,0.3,0.1
N#C/C(=C\c1ccc(N2CCOCC2)o1)C(=O)NC1CCCCC1,8.2,14.1,-8.4,14.6,96.0*,4.9
COc1ccc(C2C(C#N)=C(N)Oc3cc(O)ccc32)cc1C (configuration not stated),·,0.6,-8.8,0.6,54.8*,·
O=C1CC(O)(C(F)(F)F)Oc2c1ccc1ccccc21 (configuration not stated),9.0,17.1,-15.1,4.3,61.6*,-0.3
Cc1ccc(S(=O)(=O)N2CCCc3ccccc32)cc1,·,·,·,·,1.1,·
CCCCCc1cc(=O)oc2c(C(CCN(CC)CC)c3cc(OC)c(OC)c(OC)c3)c(OC)cc(OC)c12 (configuration not stated),·,6.2,-10.7,2.8,0.0,·
O=C(C=Cc1ccccc1)c1cccs1,·,·,·,·,-3.3,·
O=C(CN1C(=O)S/C(=C\C=C\c2ccccc2)C1=O)Nc1ccccc1C(=O)O,1.2,-0.1,-5.2,0.0,-0.8,0.7
SMILES,TRPN1 ag,OXTR agonist,OXTR potentiate,V1R ag counter,CRFBP-R2 agonist,TRPML3 ag
Cc1cc(SCC(=O)Nc2ccccc2C)nc(C)n1,0.1,0.3,-8.2,-0.2,0.5,-0.2
CC(C)CC1=NN2C(=N)/C(=C\c3coc4ccccc4c3=O)C(=O)N=C2S1,6.7,·,·,·,305.8*,3.8
CC(Oc1cc2oc(=O)cc(-c3ccccc3)c2cc1Cl)C(=O)NCC1CCC(C(=O)O)CC1 (configuration not stated),·,0.0,-1.3,0.7,2.1,·
O=c1oc2ccccc2cc1-c1csc(Cc2nc(-c3ccc(Cl)cc3)cs2)n1,1.0,-1.8,-5.3,-0.8,9.5,0.3
O=C(O)c1c(Cl)cccc1Cl,·,0.7,-4.8,0.6,-2.1,·
C=CCn1c(SCC(=O)Nc2cccc(S(N)(=O)=O)c2)nnc1C1CCCCC1,·,1.4,9.4,0.7,-1.6,·
O=C(CCCCl)Oc1ccc2cc(-c3ccc4ccccc4n3)c(=O)oc2c1,1.5,1.9,-10.7,3.1,105.7*,1.3
CN(C)c1ccc(/C=C2\SC(=S)N(Nc3ncc(C(F)(F)F)cc3Cl)C2=O)cc1,14.4,72.5*,-4.9,91.6*,158.8*,7.8
COCCNC(=O)Cn1nc(-c2ccccc2C)ccc1=O,·,-0.5,-9.7,0.4,0.2,·
O=C(c1ccc(NS(=O)(=O)c2ccc(F)cc2)cc1)N1CCCCC1,·,0.9,-13.2,1.8,-2.0,·
CC1=CN2C(=N)/C(=C/c3ccc([N+](=O)[O-])o3)C(=O)N=C2S1,3.2,2.6,-2.5,0.8,56.3*,1.1
CCOC(=O)/C(=N\Nc1ccc(C(C)=O)cc1)c1csc(Nc2ccccc2)n1,0.1,-0.4,-9.9,0.6,74.1*,1.2
CCN(CC)c1nc(C=Cc2ccc(N(C)C)cc2)c2nccnc2n1,·,·,·,·,214.6*,·
O=C(NCc1cccc(Cl)c1)C1CCCN(c2ncnc3c2nc2n3CCCCC2)C1 (configuration not stated),·,3.9,-15.6,-0.5,0.0,·
Cc1ccc([C@H]2C[C@H](O)[C@@H](n3cc(COC(=O)c4ccccc4)nn3)CN2C(=O)c2cccs2)cc1,·,·,·,·,0.7,·
COc1ccc(NC(=O)CCN2CCN(S(=O)(=O)c3ccc(F)cc3)CC2)cc1,·,-0.7,4.1,0.8,-1.4,·
CCCC(=O)NC(=S)Nc1ccc(C(C)=O)cc1,0.4,-0.2,-4.5,-0.2,0.1,0.4
